≈ marks a conversion by molar mass, not a printed value.

The text below walks through data of ChEMBL document CHEMBL1143237, “Sulfonamide-1,2,4-triazole derivatives as antifungal and antibacterial agents: synthesis, biological evaluation, lipophilicity, and conformational studies” (Bioorg Med Chem, 2008).

Data set [1] in a line: Partition coefficient, log P of the compound. In kind it is physicochemical. The note with it: octanol/water. The procedure, abridged:
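Calculated, not measured: AlogP, IAlogP, ClogP, Cosmo logP, mlogP, Kowwin and XlogP were computed and averaged.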

Another data set has as its system Enterobacter cloacae. The data set is described as follows: Antibacterial activity against Enterobacter cloacae after 24 hrs by microdilution test. In kind it is functional. The method in brief: (§1)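 Broth microdilution in LB medium in 96-well plates. Inoculum 1.0 × 10⁴ CFU per well, from a suspension set to 1.0 × 10⁵ CFU/ml in sterile saline. Compounds at […] µg/ml. Incubation 24 h at 28 °C. MIC is the lowest concentration with no visible growth under a binocular microscope. MBC by subculturing 2 µl into fresh broth for a further 72 h. OD540 read against blank. DMSO negative control.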
Background: Dilution methods test growth across graded concentrations, often in twofold steps.

The subject of a further data set is Salmonella enteritidis. Briefly: Antibacterial activity against Salmonella enteritidis ATCC 13076 after 24 hrs by microdilution test. As to conditions: Salmonella enterica, ATCC 13076, 24 h. Format: functional, Salmonella enterica subsp. enterica serovar Enteritidis. The procedure, abridged: as §1
The test system of the next data set is Salmonella typhimurium. Briefly: Antibacterial activity against Salmonella Typhimurium ATCC 13311 after 24 hrs by microdilution test. As to conditions: Salmonella enterica, ATCC 13311, 24 h. In kind it is functional, Salmonella enterica subsp. enterica serovar Typhimurium. The procedure, abridged:
as §1

Data set [2] concerns Staphylococcus epidermidis. The data set is described as follows: Antibacterial activity against Staphylococcus epidermidis ATCC 12228 after 24 hrs by microdilution test. Format: functional. The note with it: ATCC 12228, 24 h. The method in brief:
as §1

The subject of another data set is Micrococcus luteus. Briefly: Antibacterial activity against Micrococcus flavus ATCC 10240 after 24 hrs by microdilution test. In kind it is functional. The note with it: ATCC 10240, 24 h. The procedure, abridged: as §1
A further data set deals with Escherichia coli. The data set is described as follows: Antibacterial activity against Escherichia coli ATCC 35210 after 24 hrs by microdilution test. Format: functional. The note with it: ATCC 35210, 24 h. The procedure, abridged:
as §1

A further data set concerns Aspergillus flavus. Briefly: Antifungal activity against Aspergillus flavus ATCC 9643 after 72 hrs by microdilution test. In kind it is functional. The note with it: ATCC 9643, 72 h. The method in brief:
(§2)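 Modified microdilution in malt broth. Spores were washed from malt agar with sterile 0.85% saline containing 0.1% Tween 80 and adjusted to about 1.0 × 10⁵ per well. Compounds were dissolved in DMSO and tested at […] µg/ml. Incubation 72 h at 28 °C. MIC is the lowest concentration with no visible growth under a binocular microscope. MFC by 2 µl subculture and a further 72 h at 28 °C.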

A further data set relates to Trichoderma viride. The data set is described as follows: Antifungal activity against Trichoderma viride IAM 5061 after 72 hrs by microdilution test. Format: functional. The method in brief:
as §2

A further data set relates to Talaromyces funiculosus. The data set is described as follows: Antifungal activity against Penicillium funiculosum ATCC 36839 after 72 hrs by microdilution test. In kind it is functional. As to conditions: ATCC 36839, 72 h. The method in brief: as §2
The next data set deals with Aspergillus versicolor. The data set is described as follows: Antifungal activity against Aspergillus versicolor ATCC 11730 after 72 hrs by microdilution test. Format: functional. As to conditions: ATCC 11730, 72 h. The procedure, abridged:
as §2

A further data set relates to Aspergillus ochraceus. Briefly: Antifungal activity against Aspergillus ochraceus ATCC 12066 after 72 hrs by microdilution test. In kind it is functional. The note with it: ATCC 12066, 72 h. The procedure, abridged:
as §2

The subject of another data set is Aspergillus niger. Briefly: Antifungal activity against Aspergillus niger ATCC 6275 after 72 hrs by microdilution test. As to conditions: ATCC 6275, 72 h. Format: functional. The procedure, abridged:
as §2

Another data set deals with Bacillus cereus. The data set is described as follows: Antibacterial activity against Bacillus cereus ATCC 10907 after 24 hrs by microdilution test. As to conditions: ATCC 10907, 24 h.

What is called logP is a log measure of how a compound divides between an organic and an aqueous phase. High values mean higher lipophilicity, low ones lower lipophilicity. The MBC is the lowest tested concentration that kills the bacteria rather than only halting them. A lower MBC goes with greater bactericidal potency. Broadly, the MIC is the lowest concentration that inhibits growth of the organism. A lower MIC goes with a more susceptible organism. The MFC is the lowest tested concentration that kills the fungus rather than only halting it. The low end stands for greater fungicidal potency, the high end for weaker fungicidal potency. For the compound `COc1cc(Cc2n[nH]c(=S)n2-c2ccccc2)c(S(=O)(=O)N2CCOCC2)cc1OC`, the logP in [1] stood at 1.57. For the same compound, the MBC is 100 µg/mL (≈ 210 µM) in the data set with Enterobacter cloacae; 150 µg/mL (≈ 315 µM) against Salmonella enteritidis; 150 µg/mL (≈ 315 µM) in the data set with Salmonella typhimurium; 150 µg/mL (≈ 315 µM) in data set [2]; 150 µg/mL (≈ 315 µM) in the data set on Micrococcus luteus; 150 µg/mL (≈ 315 µM) against Escherichia coli. The MBC against Bacillus cereus is 150 µg/mL (≈ 315 µM). Moreover, the MIC against Enterobacter cloacae turned out to be 100 µg/mL (≈ 210 µM); in the data set on Salmonella enteritidis, 150 µg/mL (≈ 315 µM); with Salmonella typhimurium, 150 µg/mL (≈ 315 µM); in data set [2], 150 µg/mL (≈ 315 µM); against Micrococcus luteus it was 150 µg/mL (≈ 315 µM); against Escherichia coli, 100 µg/mL (≈ 210 µM). Moreover, the MIC against Aspergillus flavus was 100 µg/mL (≈ 210 µM); against Trichoderma viride, 100 µg/mL (≈ 210 µM); against Talaromyces funiculosus, 100 µg/mL (≈ 210 µM); with Aspergillus versicolor it was 100 µg/mL (≈ 210 µM); against Aspergillus ochraceus it was 100 µg/mL (≈ 210 µM); in the data set with Aspergillus niger, 150 µg/mL (≈ 315 µM). Further, in the data set with Bacillus cereus, it took 150 µg/mL (≈ 315 µM) to inhibit growth (MIC). For the same compound, the MFC with Aspergillus flavus, in the data set with Trichoderma viride, in the data set with Talaromyces funiculosus, with Aspergillus versicolor, in the data set with Aspergillus ochraceus and against Aspergillus niger was 150 µg/mL (≈ 315 µM) in each case.

Consider `COc1cc(Cc2n[nH]c(=S)n2-c2ccc(Cl)cc2)c(S(=O)(=O)N2CCCC2)cc1OC`, for which the logP in data set [1] was 2.11. Moreover, the MBC in the data set on Enterobacter cloacae amounted to 100 µg/mL (≈ 202 µM); against Salmonella enteritidis it was 150 µg/mL (≈ 303 µM); against Salmonella typhimurium it was 150 µg/mL (≈ 303 µM); in [2], 150 µg/mL (≈ 303 µM); with Micrococcus luteus, 150 µg/mL (≈ 303 µM); in the data set on Escherichia coli, 150 µg/mL (≈ 303 µM). Besides, the MBC with Bacillus cereus worked out at 150 µg/mL (≈ 303 µM). The MIC turned out to be 100 µg/mL (≈ 202 µM) against Enterobacter cloacae; 150 µg/mL (≈ 303 µM) with Salmonella enteritidis; 150 µg/mL (≈ 303 µM) against Salmonella typhimurium; 150 µg/mL (≈ 303 µM) in [2]; 150 µg/mL (≈ 303 µM) with Micrococcus luteus; 150 µg/mL (≈ 303 µM) against Escherichia coli. The MIC in the data set on Aspergillus flavus worked out at 100 µg/mL (≈ 202 µM); with Trichoderma viride, 150 µg/mL (≈ 303 µM); against Talaromyces funiculosus, 100 µg/mL (≈ 202 µM); with Aspergillus versicolor, 100 µg/mL (≈ 202 µM); against Aspergillus ochraceus, 100 µg/mL (≈ 202 µM); against Aspergillus niger, 150 µg/mL (≈ 303 µM). Also, the MIC in the data set with Bacillus cereus was 150 µg/mL (≈ 303 µM). The MFC against Aspergillus flavus, against Trichoderma viride, with Talaromyces funiculosus, against Aspergillus versicolor, against Aspergillus ochraceus and with Aspergillus niger was 150 µg/mL (≈ 303 µM) in each case.

With `c1ccc(-c2ccc(C(c3ccccc3)n3ccnc3)cc2)cc1` (centres undefined) [BIFONAZOLE], the MFC against Aspergillus flavus worked out at 200 µg/mL (≈ 644 µM); in the data set with Trichoderma viride, 250 µg/mL (≈ 805 µM); with Talaromyces funiculosus, 250 µg/mL (≈ 805 µM); against Aspergillus versicolor, 200 µg/mL (≈ 644 µM); against Aspergillus ochraceus it was 200 µg/mL (≈ 644 µM); against Aspergillus niger, 250 µg/mL (≈ 805 µM). Besides, the MIC in the data set with Aspergillus flavus was 150 µg/mL (≈ 483 µM); with Trichoderma viride, 200 µg/mL (≈ 644 µM); against Talaromyces funiculosus, 200 µg/mL (≈ 644 µM); against Aspergillus versicolor it was 150 µg/mL (≈ 483 µM); against Aspergillus ochraceus, 150 µg/mL (≈ 483 µM); in the data set on Aspergillus niger it was 200 µg/mL (≈ 644 µM).

With `O=C(N[C@H](CO)[C@H](O)c1ccc([N+](=O)[O-])cc1)C(Cl)Cl` [CHLORAMPHENICOL], the MBC is 200 µg/mL (≈ 619 µM) with Enterobacter cloacae; 200 µg/mL (≈ 619 µM) with Salmonella enteritidis; 200 µg/mL (≈ 619 µM) in the data set on Salmonella typhimurium; 100 µg/mL (≈ 309 µM) in [2]; 200 µg/mL (≈ 619 µM) in the data set on Micrococcus luteus; 250 µg/mL (≈ 774 µM) against Escherichia coli. In the data set on Bacillus cereus, this compound yielded an MBC of 200 µg/mL (≈ 619 µM). Moreover, the MIC with Enterobacter cloacae is 150 µg/mL (≈ 464 µM); with Salmonella enteritidis, 150 µg/mL (≈ 464 µM); against Salmonella typhimurium, 150 µg/mL (≈ 464 µM); in [2], 100 µg/mL (≈ 309 µM); in the data set on Micrococcus luteus, 150 µg/mL (≈ 464 µM); against Escherichia coli, 250 µg/mL (≈ 774 µM). This compound also registered an MIC in the data set on Bacillus cereus of 150 µg/mL (≈ 464 µM).

Consider `CN[C@@H]1[C@H](O[C@H]2[C@H](O[C@H]3[C@H](O)[C@@H](O)[C@H](N=C(N)N)[C@@H](O)[C@@H]3N=C(N)N)O[C@@H](C)[C@]2(O)C=O)O[C@@H](CO)[C@H](O)[C@H]1O` [STREPTOMYCIN], for which the MBC with Enterobacter cloacae came to 100 µg/mL (≈ 172 µM); against Salmonella enteritidis it was 100 µg/mL (≈ 172 µM); with Salmonella typhimurium, 100 µg/mL (≈ 172 µM); in data set [2], 100 µg/mL (≈ 172 µM); against Micrococcus luteus, 150 µg/mL (≈ 258 µM); against Escherichia coli, 150 µg/mL (≈ 258 µM). In the data set on Bacillus cereus, this compound gave an MBC of 150 µg/mL (≈ 258 µM). The MIC in the data set with Enterobacter cloacae is 50 µg/mL (≈ 86 µM); against Salmonella enteritidis, 50 µg/mL (≈ 86 µM); with Salmonella typhimurium, 50 µg/mL (≈ 86 µM); in data set [2], 150 µg/mL (≈ 258 µM); against Micrococcus luteus, 100 µg/mL (≈ 172 µM); against Escherichia coli, 100 µg/mL (≈ 172 µM). Further, in the data set with Bacillus cereus, the MIC is 100 µg/mL (≈ 172 µM).
